Data set [1] concerns Staphylococcus aureus. Nature of the data set: Antimicrobial activity against 2 times drug resistance selected Staphylococcus aureus ARC516-2F by broth microdilution/CLSI method. It is filed as functional. Background: Broth dilution looks for growth in wells or tubes with falling amounts of substance.
Data set [2] concerns Staphylococcus aureus. Nature of the data set: Antimicrobial activity against Staphylococcus aureus ARC516 by broth microdilution/CLSI method. It counts as functional.
For data set [3], the system named is Staphylococcus aureus. As to the kind of experiment: Antimicrobial activity against 2 times drug resistance selected Staphylococcus aureus ARC516-1F by broth microdilution/CLSI method. It is filed as functional.
The test system of data set [4] is Staphylococcus aureus. Nature of the data set: Antimicrobial activity against methicillin, quinolone-resistant Staphylococcus aureus by broth microdilution/CLSI method. It is filed as functional. The conditions noted are these: Staphylococcus aureus; read-out: MIC.
The nature of data set [5]: Solubility of the compound. It is filed as physicochemical.
The next data set concerns Haemophilus influenzae. Nature of the data set: Antimicrobial activity against Haemophilus influenzae by broth microdilution/CLSI method. It counts as functional. Conditions: Haemophilus influenzae; read-out: MIC.
Data set [6] deals with Staphylococcus aureus. Nature of the data set: Antimicrobial activity against methicillin-sensitive Staphylococcus aureus by broth microdilution/CLSI method. The conditions noted are these: Staphylococcus aureus; read-out: MIC. It counts as functional.
A further data set concerns Moraxella catarrhalis. As to the kind of experiment: Antimicrobial activity against Moraxella catarrhalis by broth microdilution/CLSI method. It is filed as functional. The conditions noted are these: Moraxella catarrhalis; read-out: MIC.
A short description of data set [7]: Clearance in dog at 10 mg/kg, iv. It counts as ADME, organism-based, Canis lupus familiaris. Set-up: dose 10 mg/kg, route intravenous. Conditions: plasma.
The next data set has as its system Streptococcus pneumoniae. Nature of the data set: Antibacterial activity against Streptococcus pneumoniae by broth microdilution/CLSI method. It is filed as functional. The conditions noted are these: Streptococcus pneumoniae; read-out: MIC.
Data set [8] can be described thus: Bioavailability in CD1 mouse at 10 mg/kg, […]. It counts as ADME, organism-based. The conditions noted are these: in vivo.
Data set [9] in a line: Clearance in CD1 mouse at 10 mg/kg, iv. It counts as ADME, organism-based. Details: dose 10 mg/kg, route intravenous. Conditions: in vivo.
A short description of data set [10]: Clearance in Wistar rat at 10 mg/kg, iv. It is filed as ADME, organism-based. Details: dose 10 mg/kg, route intravenous. The conditions noted are these: in vivo.
The target of data set [11] is T1, ATP-binding cassette sub-family C member 2 (Homo sapiens, UniProt Q92887). As to the kind of experiment: Inhibition of ATPase activity of human MRP2 assessed as inorganic phosphate.
T1 sequence (Q92887 whole entry): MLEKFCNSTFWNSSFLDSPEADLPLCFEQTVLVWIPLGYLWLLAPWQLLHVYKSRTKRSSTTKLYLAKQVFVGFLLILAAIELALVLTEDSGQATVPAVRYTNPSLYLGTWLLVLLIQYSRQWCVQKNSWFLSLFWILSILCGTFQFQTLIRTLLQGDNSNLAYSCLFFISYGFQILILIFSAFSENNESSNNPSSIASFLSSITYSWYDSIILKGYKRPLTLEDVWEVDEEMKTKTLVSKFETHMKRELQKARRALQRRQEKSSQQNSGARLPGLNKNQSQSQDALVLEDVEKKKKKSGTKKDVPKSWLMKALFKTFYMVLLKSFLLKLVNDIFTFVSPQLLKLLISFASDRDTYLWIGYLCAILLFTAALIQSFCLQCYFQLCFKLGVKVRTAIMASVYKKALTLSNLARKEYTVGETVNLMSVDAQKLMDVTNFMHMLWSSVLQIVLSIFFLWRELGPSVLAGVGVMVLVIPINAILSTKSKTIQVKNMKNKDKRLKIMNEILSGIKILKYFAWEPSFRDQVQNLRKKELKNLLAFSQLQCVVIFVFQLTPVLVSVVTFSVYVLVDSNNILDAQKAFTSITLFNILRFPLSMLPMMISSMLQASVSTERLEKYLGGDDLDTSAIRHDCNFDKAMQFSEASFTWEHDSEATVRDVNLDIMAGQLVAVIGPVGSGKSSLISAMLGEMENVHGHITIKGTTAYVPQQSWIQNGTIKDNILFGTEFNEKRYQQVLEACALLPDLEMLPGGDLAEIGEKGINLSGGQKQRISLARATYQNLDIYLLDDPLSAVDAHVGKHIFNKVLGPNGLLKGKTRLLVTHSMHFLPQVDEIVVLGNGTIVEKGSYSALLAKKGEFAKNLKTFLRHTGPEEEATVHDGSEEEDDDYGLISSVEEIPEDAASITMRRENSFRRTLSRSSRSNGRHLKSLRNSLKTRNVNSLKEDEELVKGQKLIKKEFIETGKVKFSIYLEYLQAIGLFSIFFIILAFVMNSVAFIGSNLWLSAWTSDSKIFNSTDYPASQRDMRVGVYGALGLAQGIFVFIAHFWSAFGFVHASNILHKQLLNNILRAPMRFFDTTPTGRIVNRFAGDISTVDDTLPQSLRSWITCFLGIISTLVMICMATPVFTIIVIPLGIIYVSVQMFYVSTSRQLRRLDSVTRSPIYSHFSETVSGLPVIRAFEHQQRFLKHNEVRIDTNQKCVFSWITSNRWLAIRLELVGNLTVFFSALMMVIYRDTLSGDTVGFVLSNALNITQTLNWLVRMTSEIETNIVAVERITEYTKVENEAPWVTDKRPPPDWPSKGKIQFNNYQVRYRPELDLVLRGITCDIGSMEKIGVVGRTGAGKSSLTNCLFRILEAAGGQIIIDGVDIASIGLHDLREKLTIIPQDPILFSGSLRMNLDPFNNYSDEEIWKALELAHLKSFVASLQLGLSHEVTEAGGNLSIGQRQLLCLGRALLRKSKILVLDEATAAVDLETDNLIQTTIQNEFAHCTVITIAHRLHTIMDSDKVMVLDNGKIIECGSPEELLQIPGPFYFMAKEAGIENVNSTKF
Data set [12] deals with T2, ATP-binding cassette sub-family C member 2 (Rattus norvegicus, UniProt Q63120). Nature of the data set: Stimulation of ATPase activity of rat Mrp2 assessed as inorganic phosphate.
T2 sequence (Q63120 whole entry): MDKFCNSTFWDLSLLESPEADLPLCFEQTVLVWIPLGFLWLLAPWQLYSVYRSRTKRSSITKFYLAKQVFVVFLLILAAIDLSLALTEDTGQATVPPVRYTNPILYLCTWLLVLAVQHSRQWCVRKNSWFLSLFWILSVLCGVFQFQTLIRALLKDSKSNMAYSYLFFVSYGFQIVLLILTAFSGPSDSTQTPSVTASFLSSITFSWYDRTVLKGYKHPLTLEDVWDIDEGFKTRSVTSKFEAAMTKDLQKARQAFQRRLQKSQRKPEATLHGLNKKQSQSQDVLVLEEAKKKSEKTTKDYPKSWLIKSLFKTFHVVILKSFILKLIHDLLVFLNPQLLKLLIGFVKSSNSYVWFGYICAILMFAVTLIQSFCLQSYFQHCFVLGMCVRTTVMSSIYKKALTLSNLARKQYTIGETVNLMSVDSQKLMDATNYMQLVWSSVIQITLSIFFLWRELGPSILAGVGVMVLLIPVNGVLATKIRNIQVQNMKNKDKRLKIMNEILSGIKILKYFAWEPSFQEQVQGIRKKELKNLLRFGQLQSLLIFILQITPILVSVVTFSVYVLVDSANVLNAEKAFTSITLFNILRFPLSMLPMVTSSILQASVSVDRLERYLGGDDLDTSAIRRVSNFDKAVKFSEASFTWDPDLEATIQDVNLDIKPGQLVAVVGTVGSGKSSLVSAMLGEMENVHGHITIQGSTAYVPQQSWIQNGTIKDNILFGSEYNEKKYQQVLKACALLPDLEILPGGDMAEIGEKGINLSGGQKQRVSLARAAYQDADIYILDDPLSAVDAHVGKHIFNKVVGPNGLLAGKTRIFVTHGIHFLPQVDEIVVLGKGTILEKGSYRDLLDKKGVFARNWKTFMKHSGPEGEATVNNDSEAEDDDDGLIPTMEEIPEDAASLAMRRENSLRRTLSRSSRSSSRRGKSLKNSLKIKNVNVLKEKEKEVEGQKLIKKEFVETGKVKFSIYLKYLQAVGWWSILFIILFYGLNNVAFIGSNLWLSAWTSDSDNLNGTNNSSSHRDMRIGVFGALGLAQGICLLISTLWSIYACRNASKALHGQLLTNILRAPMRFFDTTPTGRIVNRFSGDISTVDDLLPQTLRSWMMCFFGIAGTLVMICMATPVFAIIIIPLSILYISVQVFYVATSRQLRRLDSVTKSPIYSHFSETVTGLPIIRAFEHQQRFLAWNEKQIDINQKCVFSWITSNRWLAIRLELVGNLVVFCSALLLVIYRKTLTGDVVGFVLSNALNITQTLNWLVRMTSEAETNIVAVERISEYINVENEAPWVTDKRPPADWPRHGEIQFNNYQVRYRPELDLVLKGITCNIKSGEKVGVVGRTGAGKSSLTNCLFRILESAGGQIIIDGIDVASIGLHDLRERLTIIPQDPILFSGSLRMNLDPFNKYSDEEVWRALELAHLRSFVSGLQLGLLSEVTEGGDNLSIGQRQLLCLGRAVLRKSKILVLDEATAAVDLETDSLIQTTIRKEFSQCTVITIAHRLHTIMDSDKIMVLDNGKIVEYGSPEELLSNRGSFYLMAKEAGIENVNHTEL
The nature of data set [13]: Clearance in rat at 10 mg/kg, iv. It counts as ADME, organism-based. Details: dose 10 mg/kg, route intravenous. Conditions: in vivo.
Data set [14] can be described thus: Bioavailability in Wistar rat at 10 mg/kg, […]. It is filed as ADME, organism-based. Conditions: in vivo.
The nature of data set [15]: Percentage unbound in mouse plasma. It is filed as ADME, cell-free.
The nature of data set [16]: Octanol-phosphate buffer distribution coefficient, log D of the compound at pH 7.4 by shake flask method. It counts as physicochemical.
Data set [17] relates to Escherichia coli. Nature of the data set: Antimicrobial activity against wild-type Escherichia coli Eco523 by broth microdilution/CLSI method. Conditions: Escherichia coli, Eco523; read-out: MIC. It is filed as functional.
For data set [18], the target named is T2, ATP-binding cassette sub-family C member 2. Nature of the data set: Inhibition of ATPase activity of rat Mrp2 assessed as inorganic phosphate.
Another data set concerns the target DNA gyrase subunit B (Staphylococcus aureus, UniProt P0A0K8). As to the kind of experiment: Inhibition of ATPase activity of Staphylococcus aureus GyrB. A digest of the protocol:
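IC50 was determined against S. aureus GyrB in the routine screening assay. The enzyme concentration limits resolution below 10 nM.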

Data set [19] is described as follows: Ratio of MIC for methicillin, quinolone-resistant Staphylococcus aureus to fraction unbound in human plasma. It is filed as ADME.
The target in data set [20] is T1, ATP-binding cassette sub-family C member 2. Nature of the data set: Stimulation of ATPase activity of human MRP2 assessed as inorganic phosphate.
Data set [21] in a line: Percentage unbound in rat plasma. It counts as ADME, cell-free.
Data set [22] in a line: Dissociation constant, pKa of the compound. It counts as physicochemical.
A short description of data set [23]: Clearance in TR-negative Wistar rat at 10 mg/kg, iv. It counts as ADME, organism-based. Set-up: dose 10 mg/kg, route intravenous. Conditions: in vivo.
Data set [24] in a line: Percentage unbound in dog plasma. It counts as ADME, cell-free, Canis lupus familiaris.
A short description of data set [25]: Bioavailability in dog at 10 mg/kg, iv. It counts as ADME, organism-based, Canis lupus familiaris. Conditions: plasma.
The test system of the next data set is Streptococcus pyogenes. Nature of the data set: Antimicrobial activity against Streptococcus pyogenes by broth microdilution/CLSI method. It is filed as functional.
In data set [26] the test system is Escherichia coli. As to the kind of experiment: Antimicrobial activity against Escherichia coli tolC- by broth microdilution/CLSI method. It counts as functional. Conditions: Escherichia coli; read-out: MIC.
Data set [27] can be described thus: Percentage unbound in human plasma. It counts as ADME, cell-free.
A short description of data set [28]: AUC in methicillin-sensitive Staphylococcus aureus ARC516 infected in neutropenic CD1 mouse thigh model at 30 mg/kg, ip q24. It is filed as ADME, organism-based. Set-up: dose 30 mg/kg, route intraperitoneal. Conditions: in vivo.
In data set [29] the test system is Staphylococcus aureus. Nature of the data set: Antibacterial activity against methicillin-sensitive Staphylococcus aureus ARC516 infected in neutropenic CD1 mouse thigh model assessed as decrease in bacterial viable counts at 30 mg/kg, ip q24. It counts as functional. Conditions: route intraperitoneal.
For a further data set, the system named is Mus musculus. Nature of the data set: fAUC in methicillin-sensitive Staphylococcus aureus ARC516 infected in neutropenic CD1 mouse thigh model at 30 mg/kg, ip q24. Set-up: dose 30 mg/kg, route intraperitoneal. It is filed as ADME, organism-based. The conditions noted are these: in vivo.
The test system of data set [30] is Staphylococcus aureus. As to the kind of experiment: Antibacterial activity against methicillin-sensitive Staphylococcus aureus ARC516 infected in ip dosed neutropenic CD1 mouse thigh model assessed as decrease in bacterial viable counts treated for q24. It is filed as functional. Conditions: ARC516, Thigh muscle.

Molecules are shown by their SMILES. Converted amounts (≈) assume the structure as drawn. A value given as a limit tells only on which side of the number the result lay.

DNA gyrase subunit B, sequence (P0A0K8 whole entry): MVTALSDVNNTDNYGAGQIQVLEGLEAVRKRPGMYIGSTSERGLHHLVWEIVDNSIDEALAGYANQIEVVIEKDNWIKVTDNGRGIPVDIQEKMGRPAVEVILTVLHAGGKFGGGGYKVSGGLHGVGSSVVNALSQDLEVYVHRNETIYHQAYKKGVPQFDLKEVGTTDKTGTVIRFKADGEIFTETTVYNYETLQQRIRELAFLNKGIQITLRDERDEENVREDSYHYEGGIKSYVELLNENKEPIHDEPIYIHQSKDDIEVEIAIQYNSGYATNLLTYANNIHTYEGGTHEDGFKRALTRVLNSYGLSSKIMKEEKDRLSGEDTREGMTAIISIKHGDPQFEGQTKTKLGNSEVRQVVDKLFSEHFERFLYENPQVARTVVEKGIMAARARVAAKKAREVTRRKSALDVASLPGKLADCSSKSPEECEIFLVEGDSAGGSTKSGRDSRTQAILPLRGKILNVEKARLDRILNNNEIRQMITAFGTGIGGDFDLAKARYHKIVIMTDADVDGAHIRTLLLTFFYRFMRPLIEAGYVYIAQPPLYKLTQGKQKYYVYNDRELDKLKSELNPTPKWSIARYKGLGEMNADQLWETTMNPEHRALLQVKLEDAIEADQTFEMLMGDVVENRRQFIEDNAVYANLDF

Turning to `CC(=O)NC[C@H]1CN(c2ccc(N3CCOCC3)c(F)c2)C(=O)O1` [LINEZOLID], the MIC with Staphylococcus aureus [1] is 0.5 µg/mL (≈ 1.48 µM); in the data set on Staphylococcus aureus [2], 1 µg/mL (≈ 2.96 µM); in the data set on Staphylococcus aureus [3] it was 1 µg/mL (≈ 2.96 µM).

In general, solubility refers to the dissolved amount per volume that the medium holds. The clearance is the rate of elimination divided by the concentration. The bioavailability is the share of a dose that reaches the circulation, judged against a reference dose that is usually intravenous. Low values mean poor availability, high ones good availability. By IC50 is commonly meant the concentration at which inhibition is half-maximal. What is called EC50 is the concentration giving half of the maximal effect. By fraction unbound is commonly meant the share of the substance not bound to proteins or other matrix. A lower fraction unbound goes with extensive binding. The logD is lipophilicity at a set pH, counting ionised and neutral species. The low end stands for lower lipophilicity, the high end for higher lipophilicity. Usually pKa stands for the pH at which an ionisable group is half protonated. A lower pKa goes with a group that gives up its proton readily. As for `COCCNC(=O)c1nc(N2CC[C@@H](NC(=O)c3[nH]c(C)c(Cl)c3Cl)[C@@H](OC)C2)sc1C(=O)O`, the MIC in the data set with Staphylococcus aureus [4] turned out to be 0.089 µg/mL (≈ 0.167 µM); in the data set with Haemophilus influenzae, 0.15 µg/mL (≈ 0.281 µM); in the data set with Staphylococcus aureus [6] it was 0.078 µg/mL (≈ 0.146 µM); in the data set on Moraxella catarrhalis it was 0.17 µg/mL (≈ 0.318 µM); in the data set on Streptococcus pneumoniae, 0.018 µg/mL (≈ 0.0337 µM); with Escherichia coli [17], 24 µg/mL (≈ 44.9 µM). In addition, the figures for the MIC with Streptococcus pyogenes and in the data set with Escherichia coli [26] were 0.017 µg/mL (≈ 0.0318 µM) and 0.62 µg/mL (≈ 1.16 µM), respectively. Further, in [5], the solubility came out at 880 µM (≈ 470 µg/mL). The clearance in data set [7] came to 3 mL/min/kg; in [9], 57 mL/min/kg; in [10], 2.1 mL/min/kg; in data set [13], 9.5 mL/min/kg; in [23], 1.5 mL/min/kg. The bioavailability amounted to 57% in data set [8], 34% in data set [14] and 100% in data set [25]. For the same compound, the figures for the half-maximal inhibitory concentration (IC50) (in [11]; in data set [18]; at DNA gyrase subunit B) were 100 µM, 78 µM and less than 0.01 µM, respectively. The EC50 in data set [12] and in [20] was more than 200 µM throughout. For the same compound, the fraction unbound is 0.0585 in data set [15], 0.038 in [21], 0.082 in data set [24] and 0.027 in data set [27]. The same compound returned a logD in [16] of 1.2. Also, the Ratio in [19] was determined as 3.3. The compound further gave a pKa in data set [22] of 4.4.

What is called AUC is concentration integrated over time. Higher therefore signals high exposure. Turning to `CO[C@H]1CN(c2nc(-c3ncnn3C)c(C(=O)O)s2)CC[C@H]1NC(=O)c1[nH]c(C)c(Cl)c1Cl`, the MIC with Staphylococcus aureus [4] is 0.04 µg/mL (≈ 0.0778 µM); in the data set on Haemophilus influenzae, 0.12 µg/mL (≈ 0.233 µM); in the data set on Staphylococcus aureus [6], 0.063 µg/mL (≈ 0.122 µM); in the data set on Moraxella catarrhalis, 0.026 µg/mL (≈ 0.0505 µM); with Streptococcus pneumoniae, 0.007 µg/mL (≈ 0.0136 µM); in the data set on Escherichia coli [17] it was 32 µg/mL (≈ 62.2 µM). The MIC was 0.03 µg/mL (≈ 0.0583 µM) with Staphylococcus aureus [30], 0.016 µg/mL (≈ 0.0311 µM) against Streptococcus pyogenes and 0.46 µg/mL (≈ 0.894 µM) in the data set with Escherichia coli [26]. In data set [5], this compound came in with a solubility of 630 µM (≈ 324 µg/mL). The compound also returned an AUC in data set [28] of 204 µg·h/mL. The deltalog10CFU with Staphylococcus aureus [29] is given as 1.54. The results for the clearance in [7], in data set [9] and in data set [13] were 1.6 mL/min/kg, 7.4 mL/min/kg and 17 mL/min/kg, respectively. The values for the bioavailability in data set [8], in [14] and in data set [25] were 74%, 65% and 70%, respectively. The figures for the IC50 (in data set [11]; in [18]; on DNA gyrase subunit B) were more than 200 µM, more than 200 µM and less than 0.01 µM, respectively. The EC50 in [12] was found to be 110 µM; in data set [20] it was 140 µM. In the data set with Mus musculus, this compound registered a fAUC of 19.8 µg·h/mL. Also, the fraction unbound in data set [15] stood at 0.097; in data set [21], 0.088; in [24] it was 0.2; in data set [27], 0.032. The logD in data set [16] stood at 0.15. Besides, in data set [19], the Ratio is given as 1.25. This compound also came in with a pKa in data set [22] of 4.5.

The values are drawn from ChEMBL document CHEMBL3352173, “Optimization of pyrrolamide topoisomerase II inhibitors toward identification of an antibacterial clinical candidate (AZD5099)” (J Med Chem, 2014).
